SMILES strings stand for the structures.

One data set concerns GC3/MTK-. Briefly: Inhibition of cellular growth in human adenocarcinoma cell line (GC3/M TK) deficient in thymidine kinase. It counts as functional, cell-based.
In data set [1] the target is T1, Thymidylate synthase (Escherichia coli, UniProt C3SWJ7). Briefly: (§1) Inhibition of purified Escherichia coli Thymidylate synthase.
The target in data set [2] is T1, Thymidylate synthase. Described as §1. The source holds these as a separate data set.
A further data set concerns CCRF-CEM. Briefly: Inhibition of human lymphoblastic leukemia (CCRF-CEM) cell growth measured using a modification of the MTT36 colorimetric assay of Mosmann. The format is functional, cell-based.
The subject of data set [3] is L1210. Briefly: Inhibition of mouse L1210 (murine leukemia) cell growth measured using a modification of the MTT36 colorimetric assay of Mosmann. It counts as functional, cell-based.
Data set [4] addresses T2, Thymidylate synthase (Homo sapiens, UniProt P04818). Briefly: (§2) Inhibition of human Thymidylate synthase.
In data set [5] the target is T2, Thymidylate synthase. The description is as §2. The source holds these as a separate data set.
Data set [6] concerns L1210. The data set can be described thus: The ratio of IC50 of the inhibitor (assayed in L1210 cells) in presence and absence of thymidine. The format is functional, Mus musculus. The method in brief:
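Murine L1210 leukemia cells grown in RPMI-1640 with 5% fetal calf serum and 0.5% DMSO, seeded at 1000 cells/well, over nine 2-fold serial dilutions of compound, with or without 10 μM thymidine replenished daily over 3 days.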

The nature of data set [7]: Partition coefficient (logP). It counts as physicochemical. The note with it: octanol/water.
The target of data set [8] is T2, Thymidylate synthase. The data set can be described thus: Compound was tested for TS activity against human Thymidylate synthase by tight binding kinetics.

T1 sequence (C3SWJ7 whole entry): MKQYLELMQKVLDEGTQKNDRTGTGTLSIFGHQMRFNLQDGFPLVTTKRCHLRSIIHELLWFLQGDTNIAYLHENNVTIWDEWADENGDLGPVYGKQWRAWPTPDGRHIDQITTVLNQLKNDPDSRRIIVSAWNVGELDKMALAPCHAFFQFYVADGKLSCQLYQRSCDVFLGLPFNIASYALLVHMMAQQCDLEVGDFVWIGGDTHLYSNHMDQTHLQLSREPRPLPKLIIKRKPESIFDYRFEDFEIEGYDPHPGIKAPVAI
T2 sequence (P04818 whole entry): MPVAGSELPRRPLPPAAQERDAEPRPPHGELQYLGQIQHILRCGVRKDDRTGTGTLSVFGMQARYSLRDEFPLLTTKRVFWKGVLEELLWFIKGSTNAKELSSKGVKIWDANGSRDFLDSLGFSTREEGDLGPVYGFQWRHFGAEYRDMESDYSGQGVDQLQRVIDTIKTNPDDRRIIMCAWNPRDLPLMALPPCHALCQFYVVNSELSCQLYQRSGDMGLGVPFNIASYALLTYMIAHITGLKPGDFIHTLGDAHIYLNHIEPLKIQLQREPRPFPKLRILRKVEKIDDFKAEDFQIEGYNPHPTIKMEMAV

Regarding `Cc1ccc2nc(N)[nH]c(=O)c2c1Sc1ccncc1` [NOLATREXED], the IC50 in the data set with GC3/MTK- was determined as 1 µM; with CCRF-CEM, 0.81 µM; in the data set with L1210 [3], 1 µM. For the same compound, the Ki came to 0.14 µM on Thymidylate synthase [1] and 0.049 µM on Thymidylate synthase [2].

As to `Cc1nc(O)c2c(Sc3ccncc3)c(C)ccc2n1`, the IC50 is 6 µM in the data set on GC3/MTK-, 5.2 µM with CCRF-CEM and 3.5 µM in the data set with L1210 [3]. Also, the Ki came out at 0.82 µM on Thymidylate synthase [1], 0.093 µM at Thymidylate synthase [4], 0.5 µM at Thymidylate synthase [2] and 0.058 µM on Thymidylate synthase [5]. Also, the Thymidine shift in the data set on L1210 [6] is given as greater than 14. The compound also showed a logP in data set [7] of 2.16.

For the compound `Cc1ccc2nc(N)nc(O)c2c1Sc1ccnc(C(F)(F)F)c1`, the IC50 in the data set on GC3/MTK- was greater than 2 µM; with CCRF-CEM, greater than 2 µM; with L1210 [3], 1.8 µM. Moreover, the Ki on Thymidylate synthase [4] amounted to 0.028 µM; on Thymidylate synthase [5] it was 0.024 µM. For the same compound, the Thymidine shift in the data set on L1210 [6] is greater than 5.

`Cc1nc(O)c2c(Sc3ccnnc3)c(C)ccc2n1` displayed an IC50 with GC3/MTK- greater than 12.5 µM. Also, the Ki was 1.1 µM at Thymidylate synthase [1], 0.087 µM at Thymidylate synthase [4] and 0.6 µM on Thymidylate synthase [2].

`Cc1nc2ccc(C)c(Sc3ccc(S(=O)(=O)c4ccccc4)cc3)c2c(=O)[nH]1`: the figures for the IC50 in the data set on GC3/MTK-, in the data set on CCRF-CEM and with L1210 [3] were 4.5 µM, 2.1 µM and 1.8 µM, respectively. The logP in data set [7] was 4.67.

Regarding `Cc1ccc2nc(N)nc(O)c2c1Sc1ccnnc1`, the figures for the IC50 with GC3/MTK-, with CCRF-CEM and in the data set on L1210 [3] were 1.5 µM, 0.88 µM and 1.6 µM, respectively. Besides, the affinity on Thymidylate synthase [4] corresponds to a Ki of 0.013 µM. In the data set with L1210 [6], the Thymidine shift is on record as 17.6.

Regarding `Cc1nc(O)c2c(Sc3ccncc3)c(O)ccc2n1`, the IC50 with GC3/MTK-, with CCRF-CEM and in the data set on L1210 [3] was greater than 50 µM each time. For the same compound, the Ki on Thymidylate synthase [1] was found to be 190 µM; on Thymidylate synthase [4], 8.8 µM; at Thymidylate synthase [2] it was 51 µM. Moreover, the Thymidine shift with L1210 [6] is on record as 1.

With `Nc1nc(O)c2c(Sc3ccncc3)c(Cl)ccc2n1`, the IC50 in the data set on GC3/MTK- came to 2.05 µM; in the data set on CCRF-CEM it was 2.1 µM; in the data set with L1210 [3] it was 1.3 µM. Also, the Ki is 0.02 µM at Thymidylate synthase [4] and 0.018 µM on Thymidylate synthase [5]. Besides, the Thymidine shift with L1210 [6] is recorded as roughly 14.

For `Cc1nc(O)c2c(Sc3ccc(C(=O)N[C@H](CCC(=O)O)C(=O)O)cc3)c(C)ccc2n1`, the IC50 came out at 4.1 µM with GC3/MTK-, 0.99 µM in the data set on CCRF-CEM and 1.05 µM with L1210 [3]. Further, in the data set on L1210 [6], the Thymidine shift is on record as greater than 22. The compound further came in with a Ki on Thymidylate synthase [8] of 0.00131 µM.

In turn, `COc1cc(Sc2c(C)ccc3nc(C)nc(O)c23)ccn1` had an IC50 in the data set on GC3/MTK- greater than 5 µM. The Ki on Thymidylate synthase [1] was determined as 0.71 µM; on Thymidylate synthase [4], 0.037 µM; on Thymidylate synthase [2] it was 0.28 µM; on Thymidylate synthase [5] it was 0.046 µM.

For `Cc1ccc2nc(N)nc(O)c2c1Sc1ccc(C(=O)N[C@H](CCC(=O)O)C(=O)O)cc1`, the IC50 turned out to be 1.7 µM in the data set on GC3/MTK-, 0.52 µM in the data set on CCRF-CEM and 2.5 µM in the data set on L1210 [3]. Besides, the Thymidine shift with L1210 [6] is listed as roughly 8. For the same compound, the Ki at Thymidylate synthase [8] was 0.000124 µM.

As for `CCc1ccc2nc(C)nc(O)c2c1Sc1ccncc1`, the IC50 in the data set with GC3/MTK-, with CCRF-CEM and in the data set on L1210 [3] was greater than 10 µM in each case. In addition, the Ki turned out to be 0.2 µM at Thymidylate synthase [4] and 0.59 µM on Thymidylate synthase [5]. In the data set on L1210 [6], the Thymidine shift is on record as roughly 10.

In the case of `Cc1nc(O)c2c(Oc3ccccc3)cccc2n1`, the Ki at Thymidylate synthase [4] and at Thymidylate synthase [2] was greater than 100 µM throughout. The IC50 with CCRF-CEM and with L1210 [3] was greater than 50 µM each time.

Consider `Cc1nc(O)c2c(Sc3cccnc3)c(C)ccc2n1`, for which the IC50 in the data set on GC3/MTK-, with CCRF-CEM and with L1210 [3] was greater than 2.5 µM each time. Further, the Ki was 9.3 µM on Thymidylate synthase [1], 0.31 µM on Thymidylate synthase [4], 1.7 µM on Thymidylate synthase [2] and 1.1 µM on Thymidylate synthase [5].

Consider `Cc1ccc2nc(N)nc(O)c2c1Sc1ccnc(N(C)C)c1`, for which the IC50 with GC3/MTK- is 5.2 µM; with CCRF-CEM, 4.9 µM; with L1210 [3], 1.8 µM. Also, the figures for the Ki at Thymidylate synthase [4] and on Thymidylate synthase [5] were 0.032 µM and 0.05 µM, respectively. In the data set on L1210 [6], the Thymidine shift is greater than 20.

On to `Cc1cc(Sc2c(C)ccc3nc(C)nc(O)c23)ccn1`, for which the IC50 in the data set with GC3/MTK- stood at 5 µM; in the data set with CCRF-CEM it was 4.2 µM; in the data set with L1210 [3] it was 4.2 µM. Further, the Ki at Thymidylate synthase [1] was determined as 0.53 µM; at Thymidylate synthase [4], 0.039 µM; at Thymidylate synthase [2] it was 0.24 µM; on Thymidylate synthase [5] it was 0.066 µM.

`Cc1nc(O)c2c(Sc3ccncc3)cccc2n1`: the IC50 in the data set with GC3/MTK- and in the data set on CCRF-CEM was greater than 26.9 µM throughout. Moreover, the Ki on Thymidylate synthase [1] came out at 30 µM; on Thymidylate synthase [4], 0.96 µM; at Thymidylate synthase [2], 10 µM.

As to `Cc1nc(O)c2c(Sc3ccc(C(=O)O)cc3)c(C)ccc2n1`, the IC50 with GC3/MTK- is greater than 50 µM; in the data set with CCRF-CEM, greater than 50 µM; in the data set with L1210 [3], 50 µM. The inhibitory constant (Ki) was 0.141 µM at Thymidylate synthase [4] and 0.065 µM on Thymidylate synthase [5]. Moreover, in the data set on L1210 [6], the Thymidine shift is listed as greater than 5.

As for `COc1ccc2nc(C)nc(O)c2c1Sc1ccncc1`, the IC50 with GC3/MTK- was 32 µM; in the data set on CCRF-CEM, 26 µM; in the data set with L1210 [3], 21 µM. The Ki was found to be 3.9 µM on Thymidylate synthase [1] and 1.5 µM at Thymidylate synthase [2].

As to `Cc1nc(O)c2c(Sc3ccccn3)cccc2n1`, the IC50 with GC3/MTK-, in the data set with CCRF-CEM and in the data set with L1210 [3] was greater than 50 µM in each case. For the same compound, the Ki is greater than 80 µM at Thymidylate synthase [1], 120 µM at Thymidylate synthase [4], greater than 80 µM at Thymidylate synthase [2] and 190 µM at Thymidylate synthase [5]. The Thymidine shift in the data set on L1210 [6] stood at 1.

On to `Cc1nc(O)c2c(Sc3ccccc3)cccc2n1`, for which the Ki on Thymidylate synthase [4] and on Thymidylate synthase [2] was greater than 10 µM in each case. Moreover, the IC50 with CCRF-CEM and with L1210 [3] was greater than 4.2 µM each time.

Consider `Cc1nc(O)c2c(Sc3ccnc(C(F)(F)F)c3)c(C)ccc2n1`, for which the values for the Ki at Thymidylate synthase [1], on Thymidylate synthase [4] and at Thymidylate synthase [2] were 0.54 µM, 0.07 µM and 0.23 µM, respectively.

`Cc1nc(O)c2c(Sc3ccc([N+](=O)[O-])cc3)c(C)ccc2n1`: the half-inhibitory concentration (IC50) in the data set on GC3/MTK- is greater than 4 µM; in the data set with CCRF-CEM, 2.9 µM; in the data set with L1210 [3], 3 µM. The Ki at Thymidylate synthase [1] was determined as 0.73 µM; at Thymidylate synthase [4], 0.056 µM; on Thymidylate synthase [2], 0.49 µM; at Thymidylate synthase [5], 0.078 µM. For the same compound, the Thymidine shift in the data set with L1210 [6] amounted to 3.3. Besides, in data set [7], the logP turned out to be 3.29.

`Cc1nc(O)c2c(Sc3ccnc(N(C)C)c3)c(C)ccc2n1`: the IC50 came to 18 µM in the data set with GC3/MTK-, 10.5 µM with CCRF-CEM and 4.05 µM with L1210 [3]. The Ki on Thymidylate synthase [4] stood at 0.08 µM; on Thymidylate synthase [5], 0.058 µM. Moreover, the Thymidine shift in the data set on L1210 [6] amounted to 4.25.

The record behind these values is ChEMBL document CHEMBL1126619, “Design of thymidylate synthase inhibitors using protein crystal structures: the synthesis and biological evaluation of a novel class of 5-substituted quinazolinones” (J Med Chem, 1993).
